An excerpt weighted towards active compounds, which were near 2.9% of everything screened.
ATG4B inhibitor – ATG4B (human) cysteine protease inhibition; inhibition, % at 8.33 µM; ATG4B cleavage of LC3-PLA2, NBD-HPC fluorescence, 1 h; Q9Y4P1; 340,000 compounds, 0.51% hits; in the data active = inhibition above about 40%
Target sequence (Q9Y4P1 whole entry, looked up): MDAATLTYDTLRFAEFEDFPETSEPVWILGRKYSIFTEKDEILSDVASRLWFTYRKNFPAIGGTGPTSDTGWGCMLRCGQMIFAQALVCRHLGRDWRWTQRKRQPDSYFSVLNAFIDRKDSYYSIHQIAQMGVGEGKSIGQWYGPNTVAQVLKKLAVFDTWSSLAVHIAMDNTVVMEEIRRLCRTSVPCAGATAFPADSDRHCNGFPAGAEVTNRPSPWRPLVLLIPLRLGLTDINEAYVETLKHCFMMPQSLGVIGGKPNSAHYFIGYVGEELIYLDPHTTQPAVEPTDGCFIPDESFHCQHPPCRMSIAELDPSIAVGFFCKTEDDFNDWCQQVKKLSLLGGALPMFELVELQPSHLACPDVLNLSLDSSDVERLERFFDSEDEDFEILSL
B2AR ag – activates human beta-2 adrenergic receptor causing internalization; AID 504454; P07550; response, % (concentration not given with the values); Am2.2-beta2AR cells, FAP receptor internalization, flow cytometry; 340,000 compounds, 0.43% hits;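 active = response above a set limit, near 3 SD of response in nonfluorescent compounds, cut at about 42% in these data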
MEKK3 PB1 HTS – modulators (inhibitors or enhancers) of MEK5 binding to human MEKK3 PB1 domain; Q99759; bead-based flow cytometry, Alexa488-MEK5 binding to MEKK3; actives lie on both sides; 0 = blocked by unlabeled MEK5, 100 = vehicle; binding response (% of control), % at 10 µM; 290,000 compounds, 1.4% hits; AID 1529;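 active = binding response more than 3 SD above or below the average of its plate-row segment, actives on both sides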;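 note: Alexa488 bead fluorescence after subtracting the streptavidin-only scavenger bead signal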
Dynein cargo inh – dynein cargo transport inhibition; 3617.4 mouse cells, GR-EGFP nuclear translocation imaging; test concentration mostly 20 µM; stimulated with dexamethasone, 1 µM; hits give low values; z-score, hits read low; 220,000 compounds, 0.47% hits;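 active = plate z-score of nuclear minus cytoplasmic receptor signal below a set negative limit, without overly bright fluorescence or cell loss, cut at about -3.5 in these data, passing the limit was not always enough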;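 note: z-score of nuclear minus cytoplasmic ring GR-EGFP intensity difference per well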
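medium = tetracycline-free induction medium containing charcoal-stripped FBS | also added = 1.0 µM final dexamethasone stimulus | schedule = 48 h induction, 1 h compound, 30 min dex at 37 °C | technique = fixed, Hoechst-stained cells imaged at 10x for EGFP | measure = GR-EGFP nuclear translocation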
MEKK2wt PB1 HTS – raises or lowers MEK5 binding to wildtype human MEKK2 PB1 domain; Q9Y2U5; bead flow cytometry, Alexa488-MEK5 binding to MEKK2 WT; actives lie on both sides; binding response (% of control), % at 10 µM; 290,000 compounds, 1.1% hits; in the data active = binding response below about 67% or above about 130%
MEKK2mut PB1 HTS – signal of MEK5 binding to mutant human MEKK2 PB1 domain; bead flow cytometry, Alexa488-MEK5 binding to MEKK2 mutant; percent response, % at 10 µM; 290,000 compounds, 0.35% hits; AID 1530; in the data active = percent response above about 24%, passing the limit was not always enough
MEKK2wt confirm – raises or lowers MEK5 binding to wildtype human MEKK2, retest; shares compounds with MEKK3 PB1 HTS; bead flow cytometry, Alexa488-MEK5 binding to MEKK2 WT; actives lie on both sides; binding response (% of control), % at 10 µM; 5,900 compounds, 2.4% hits; in the data active = binding response below about 16% or above about 210%; inactive = in between
MEKK2mut confirm – signal of MEK5 binding to mutant human MEKK2, retest. percent response, % at 10 µM. 5,900 compounds, 2% hits. AID 1893. bead flow cytometry, Alexa488-MEK5 binding to MEKK2 mutant. shares compounds with MEKK3 PB1 HTS; in the data active = percent response mostly above about 71%, no sharp cut-off; inactive = mostly below about 38%;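 note: higher means compound restores mutant binding toward wildtype level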
MEKK3-MEK5 inh – MEKK3-MEK5 PB1 inhibition, single concentration confirmation; shares compounds with MEKK3 PB1 HTS; binding response (% of control), % at 10 µM; bead flow cytometry, Alexa488-MEK5 binding to MEKK3; hits give low values; 5,900 compounds, 1.8% hits; AID 1894;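 active = binding response below 72% of control, or above a set upper limit, though filed actives all read lower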;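 note: 100% = DMSO only wells and 0% = binding blocked by excess unlabeled MEK5; lower values mean stronger disruption of MEK5 binding to MEKK3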
Starred values were filed as active, the others as inactive; [ ] = another dose, or the depositor's remark.

For CN(Cc1ccc(OC(F)F)cc1)C(=O)c1cccc(S(=O)(=O)N2CCN(c3ccccc3)CC2)c1 the results were ATG4B inhibitor -12 and B2AR ag 3.
C[C@@]12C(=O)Nc3ccccc3C(=O)N1[C@H]1c3cc(Br)ccc3OC[C@@H]1[C@@H]2c1ccccc1 was read as ATG4B inhibitor -7 and B2AR ag 7.
`Cc1ccccc1CSCC(=O)Nc1ccccc1F` gave ATG4B inhibitor 9, B2AR ag 2, MEKK3 PB1 HTS 105, MEKK2wt PB1 HTS 100 and MEKK2mut PB1 HTS 2.
Screening COc1ccc(OC)c(Nc2nc3nonc3nc2N2CCCC(C)C2)c1 (stereo not drawn) returned ATG4B inhibitor 6, B2AR ag 3, MEKK3 PB1 HTS 105, Dynein cargo inh -0.35, MEKK2wt PB1 HTS 103 and MEKK2mut PB1 HTS -2.
O=C(/C=C/c1cccc([N+](=O)[O-])c1)N1CCN(C(=O)c2ccco2)CC1 was read as ATG4B inhibitor -8, B2AR ag -9, MEKK3 PB1 HTS 102, Dynein cargo inh -0.57, MEKK2wt PB1 HTS 103 and MEKK2mut PB1 HTS -1.
`COc1ccc(NC(=S)N/N=C2\CC(C)(C)Oc3ccc(OC)cc32)cc1` gave ATG4B inhibitor 6, B2AR ag -1, MEKK3 PB1 HTS 130*, Dynein cargo inh 0.46, MEKK2wt PB1 HTS 110, MEKK2mut PB1 HTS 1, MEKK2wt confirm 99, MEKK2mut confirm -1 and MEKK3-MEK5 inh 104.
Screening O=C(NC(=O)c1csnn1)Nc1ccccc1Cl returned ATG4B inhibitor -4, B2AR ag -18, MEKK3 PB1 HTS 101, MEKK2wt PB1 HTS 102 and MEKK2mut PB1 HTS -3.
For O=C(O)CC1(CC(=O)Nc2cc(F)ccc2Cl)CCCCC1 the results were ATG4B inhibitor -15, B2AR ag -1, MEKK3 PB1 HTS 134*, Dynein cargo inh -1.1, MEKK2wt PB1 HTS 131, MEKK2mut PB1 HTS 28, MEKK2wt confirm 97, MEKK2mut confirm -2 and MEKK3-MEK5 inh 99.
`Cc1nnc(C)n1N` gave ATG4B inhibitor -9, B2AR ag 7, MEKK3 PB1 HTS 101, Dynein cargo inh -0.88, MEKK2wt PB1 HTS -3.0*[inhibitor], MEKK2mut PB1 HTS -4, MEKK2wt confirm 94, MEKK2mut confirm -19 and MEKK3-MEK5 inh 93.
Screening Cc1nn(C)cc1/C=C(/C#N)C(N)=O returned ATG4B inhibitor 2, B2AR ag 1, MEKK3 PB1 HTS 149*, Dynein cargo inh 0.095, MEKK2wt PB1 HTS 109, MEKK2mut PB1 HTS 1, MEKK2wt confirm 100, MEKK2mut confirm -6 and MEKK3-MEK5 inh 99.
O=C(CN1C(=O)NC(c2ccccc2)(c2ccccc2)C1=O)NCCc1ccc(F)cc1 was read as ATG4B inhibitor -11 and B2AR ag 5.
COC/C=C/C1=CC2=CC(=O)C(C)(OC(=O)c3cnc4ccccc4n3)C(=O)C2=CN1CC(C)C (stereo not drawn) was read as ATG4B inhibitor -5, B2AR ag -2, MEKK3 PB1 HTS 80*[inhibitor], MEKK2wt PB1 HTS 85, MEKK2mut PB1 HTS -2, MEKK2wt confirm 101, MEKK2mut confirm 3 and MEKK3-MEK5 inh 101.
O=C(OCc1ccccc1)/C(=C/c1cccc(Br)c1)NC(=O)c1ccco1 was read as ATG4B inhibitor 9, B2AR ag 5, MEKK3 PB1 HTS 107, MEKK2wt PB1 HTS 109 and MEKK2mut PB1 HTS 7.
`Brc1ccc(-n2c(SCc3nc4ccccc4[nH]3)nnc2-c2ccncc2)cc1` gave ATG4B inhibitor 6, B2AR ag -16, MEKK3 PB1 HTS 150*, Dynein cargo inh -0.19, MEKK2wt PB1 HTS 108, MEKK2mut PB1 HTS 0, MEKK2wt confirm 102, MEKK2mut confirm 2 and MEKK3-MEK5 inh 100.
O=C(CSc1c[nH]c2ccccc12)N1CCCc2ccccc21 was read as ATG4B inhibitor 8, B2AR ag 0, MEKK3 PB1 HTS 108, Dynein cargo inh 1.3, MEKK2wt PB1 HTS 111 and MEKK2mut PB1 HTS 11.
Screening COc1ccc(C(C)NC(=S)NCc2ccc(F)cc2)cc1OC (stereo not drawn) returned ATG4B inhibitor 10, B2AR ag 1, MEKK3 PB1 HTS 104, MEKK2wt PB1 HTS 107 and MEKK2mut PB1 HTS 7.
C=CCn1c(CCn2c3ccccc3c3ccccc32)n[nH]c1=S was read as ATG4B inhibitor 6, B2AR ag 1, MEKK3 PB1 HTS 102, Dynein cargo inh -0.94, MEKK2wt PB1 HTS 100 and MEKK2mut PB1 HTS -2.
`CCOc1cc(CNCCCN2CCOCC2)ccc1OCC(=O)Nc1cccc2ccccc12` gave ATG4B inhibitor -23, B2AR ag 21, MEKK3 PB1 HTS 106, Dynein cargo inh 0.026, MEKK2wt PB1 HTS 141*, MEKK2mut PB1 HTS 18, MEKK2wt confirm 115, MEKK2mut confirm -1 and MEKK3-MEK5 inh 99.
Cc1nc2c3ccccc3nc(SCC(=O)N3CC(C)CC(C)C3)n2n1 (stereo not drawn) was read as ATG4B inhibitor -1, B2AR ag 9 and Dynein cargo inh 0.72.
Screening Cc1ccc2sc(N(CCCN(C)C)C(=O)c3ccc(S(=O)(=O)N4CCc5ccccc5C4)cc3)nc2c1C returned ATG4B inhibitor 15 and B2AR ag 30.
For CN(Cc1ccccc1)S(=O)(=O)c1ccccc1Br the results were ATG4B inhibitor 4 and B2AR ag -1.
